Experimental data from ChEMBL document CHEMBL1151703, “Irreversible inhibition of dihydrodipicolinate synthase by 4-oxo-heptenedioic acid analogues” (Bioorg Med Chem, 2008).
Active and inactive are the calls of the source. The calls are words filed in the database; no cut-off is given here.

How the values were obtained:
[1] = target: T1, 4-hydroxy-tetrahydrodipicolinate synthase (Escherichia coli K-12) (UniProt P0A6L2); experiment: (§1) Inhibition of Escherichia coli recombinant DHDPS overexpressed with DHDPR assessed as residual activity by modified coupled assay; settings: TDE = time-dependent effect
T1 sequence (whole entry): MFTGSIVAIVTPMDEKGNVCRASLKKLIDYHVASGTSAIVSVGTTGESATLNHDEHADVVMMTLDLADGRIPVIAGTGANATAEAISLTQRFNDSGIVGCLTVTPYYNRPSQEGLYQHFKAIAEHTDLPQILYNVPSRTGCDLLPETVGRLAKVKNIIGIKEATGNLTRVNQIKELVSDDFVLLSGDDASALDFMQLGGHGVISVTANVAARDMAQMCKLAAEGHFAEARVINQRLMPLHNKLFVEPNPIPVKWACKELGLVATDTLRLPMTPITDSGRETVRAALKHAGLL
Method in brief: (§2)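 Recombinant E. coli DHDPS, purified, pre-incubated with inhibitor for various times before activity measurement in a coupled assay with E. coli DHDPR (modified coupled assay) at 30 °C; inhibitor range 0.1–250 mM across compounds. Each decay curve was fitted to give kobs; kobs versus [I] was fitted to give kinact and Ki(app); the second-order rate constant is kinact/Ki(app).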

[2] = target: T2, 4-hydroxy-tetrahydrodipicolinate synthase (Escherichia coli K-12, UniProt P0A6L2); experiment: as §1; settings: read-out: Ki(app); method in brief: as §2
T2 sequence (P0A6L2 whole entry): T1 sequence (whole entry)

[3] = target: T1, 4-hydroxy-tetrahydrodipicolinate synthase (Escherichia coli K-12); experiment: Inactivation of Escherichia coli recombinant DHDPS; method in brief: as §2
[4] = target: T1, 4-hydroxy-tetrahydrodipicolinate synthase (Escherichia coli K-12); experiment: Ratio of Kinact to Ki(app) for Escherichia coli recombinant DHDPS; method in brief: as §2
[5] = target: T1, 4-hydroxy-tetrahydrodipicolinate synthase (Escherichia coli K-12); experiment: Inhibition of Escherichia coli recombinant DHDPS overexpressed with DHDPR assessed as residual activity at 2 mM within 6 min by modified coupled assay; method in brief: as §2
[6] = target: T2, 4-hydroxy-tetrahydrodipicolinate synthase; experiment: Inhibition of Escherichia coli DHDPS
[7] = Inhibition of succinyl co-transferase; settings: read-out: Ki(app)
[8] = target: T3, 4-hydroxy-tetrahydrodipicolinate synthase (Bacillus subtilis (strain 168), UniProt Q04796); experiment: Inhibition of Bacillus subtilis DHDPS
T3 sequence (Q04796 whole entry): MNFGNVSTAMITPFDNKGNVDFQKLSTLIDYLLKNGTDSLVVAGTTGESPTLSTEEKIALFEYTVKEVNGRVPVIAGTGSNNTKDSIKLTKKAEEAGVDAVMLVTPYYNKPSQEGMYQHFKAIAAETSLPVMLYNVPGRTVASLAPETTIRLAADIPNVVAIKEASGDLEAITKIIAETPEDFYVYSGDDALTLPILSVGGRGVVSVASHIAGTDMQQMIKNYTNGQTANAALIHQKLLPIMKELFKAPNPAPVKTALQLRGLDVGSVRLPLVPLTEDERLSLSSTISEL

Row | Activity [1] | Ki [2] [µM] | Kinact [3] [×10⁻³ /s] | Ratio [4] [M⁻¹ s⁻¹] | Ki [6] [µM] | SMILES | other results
1 |  |  |  |  | 830 | CCC(=O)C(=O)O | 
2 |  |  |  |  | 16 | O=CC(=O)O [GLYOXYLATE] | 
3 |  |  |  |  | 700 | CCCC(=O)C(=O)O | 
4 | tde | 1630 | 1.9 | 1.2 |  | O=C(O)/C=C/C(=O)/C=C/C(=O)O | Ki [7]: 530 µM

The next lines start with the compound.

Row | SMILES | Activity [1] | Ki [2] [µM] | Kinact [3] [×10⁻³ /s] | Ratio [4] [M⁻¹ s⁻¹] | Ki [6] [µM] | other results
5 | CCOC(=O)/C=C/C(=O)CCC(=O)OCC | tde | 10900 | 1.2 | 0.11 |  | 
6 | CCOC(=O)/C=C/C(=O)/C=C/C(=O)OCC |  | 4950 | 29 | 5.9 |  | Activity [5]: Active
7 | O=C(O)/C=C/C(=O)CCC(=O)O | tde | 32400 | 4.1 | 0.12 |  | 
8 | O=C(O)C(=O)CF |  |  |  |  | 220 | 
9 | O=C(O)C(=O)CCCC(=O)C(=O)O |  |  |  |  |  | Ki [8]: 160 µM
